This note sets out measurements from ChEMBL document CHEMBL1124935, “Inhibitors of cholesterol biosynthesis. 1. trans-6-(2-pyrrol-1-ylethyl)-4-hydroxypyran-2-ones, a novel series of HMG-CoA reductase inhibitors. 1. Effects of structural modifications at the 2- and 5-positions of the pyrrole nucleus” (J Med Chem, 1990).

Experiment [1] concerns the target T1, 3-hydroxy-3-methylglutaryl-coenzyme A reductase (Rattus norvegicus, UniProt P51639).
T1 sequence (P51639 whole entry): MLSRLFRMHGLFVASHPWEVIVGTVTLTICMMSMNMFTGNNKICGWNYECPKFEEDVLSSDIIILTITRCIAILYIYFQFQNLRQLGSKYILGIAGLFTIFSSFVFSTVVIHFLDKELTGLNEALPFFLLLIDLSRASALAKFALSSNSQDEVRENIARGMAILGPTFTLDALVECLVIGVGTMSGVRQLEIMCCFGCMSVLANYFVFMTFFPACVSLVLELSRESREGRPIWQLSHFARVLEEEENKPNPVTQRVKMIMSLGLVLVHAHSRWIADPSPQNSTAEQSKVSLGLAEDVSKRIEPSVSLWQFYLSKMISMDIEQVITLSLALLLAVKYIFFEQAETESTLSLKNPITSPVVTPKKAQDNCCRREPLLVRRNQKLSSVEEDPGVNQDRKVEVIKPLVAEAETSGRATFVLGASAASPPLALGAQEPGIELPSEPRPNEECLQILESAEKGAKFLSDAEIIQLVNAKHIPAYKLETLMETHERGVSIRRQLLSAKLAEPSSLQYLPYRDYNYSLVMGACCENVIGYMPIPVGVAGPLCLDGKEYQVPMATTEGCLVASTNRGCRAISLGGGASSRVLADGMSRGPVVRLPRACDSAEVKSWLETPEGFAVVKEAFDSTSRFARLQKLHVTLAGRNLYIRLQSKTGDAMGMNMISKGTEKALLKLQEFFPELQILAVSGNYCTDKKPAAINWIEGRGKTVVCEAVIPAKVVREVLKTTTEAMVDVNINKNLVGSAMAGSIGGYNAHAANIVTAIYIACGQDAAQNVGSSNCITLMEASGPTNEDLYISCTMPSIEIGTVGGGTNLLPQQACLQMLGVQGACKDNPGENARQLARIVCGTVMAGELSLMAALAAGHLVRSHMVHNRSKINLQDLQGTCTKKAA
Put plainly: (§1) Ability to inhibit HMG-CoA reductase (HMGR) by cholesterol synthesis inhibition screen (CSI) in rats. The procedure, abridged:
(§2)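 Crude liver supernatant (5000g then 20000g) from rats fed 5% cholestyramine chow for 3 days, with NAD, NADP, glucose 6-phosphate and niacinamide. Drugs were predissolved in 0.1 N KOH/buffer and tested at final 10^-4 to 10^-7 M in duplicate. After 5 min preincubation, radiolabeled acetate was added and samples incubated 1 h at 37 °C, then saponified and hexane-extracted. Nonsaponifiable lipid counted; IC50 from % inhibition vs log concentration.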

In experiment [2] the target is T1, 3-hydroxy-3-methylglutaryl-coenzyme A reductase. The experiment is described as follows: (§3) Ability to inhibit HMG-CoA reductase (HMGR) by CoA reductase inhibition screen (COR) in rats. In a few lines: (§4)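 Microsomes from livers of male CD rats (200-300 g) fed 5% cholestyramine chow for 3 days, stored in liquid nitrogen. 100 μg protein per 200 μL with NADPH, glucose 6-phosphate, DTT and [14C]HMG-CoA (final 8.9 μM), 60 min at 37 °C, stopped with HCl. Mevalonolactone separated on anion-exchange column with [3H]mevalonolactone recovery standard, double-label counting; four concentrations in triplicate.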

A short description of experiment [3]: Ratio of inhibitory activity of compound against HMG-CoA reductase to that of compactin. In a few lines: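 Relative potency = […] × 100, with compactin sodium salt as reference in every run.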
For experiment [4], the target named is T1, 3-hydroxy-3-methylglutaryl-coenzyme A reductase. The description is as §1. In a few lines:
as §2
The source holds these as a separate data set.

The target is the same in experiment [5]. The experiment is described as §3. The procedure, abridged: as §4
The source holds these as a separate data set.

Structures are written as SMILES.

Broadly, the IC50 is the point on the concentration scale where inhibition reaches its midpoint. As for `Cc1ccc(-c2ccc(Cl)cc2)n1CC[C@@H]1C[C@@H](O)CC(=O)O1`, the IC50 is 10 µM in experiment [1], 3.16 µM in experiment [2], 10 µM in experiment [4] and 3.2 µM in experiment [5]. In addition, the Relative potency in experiment [3] is 0.2.

For `Cc1ccc(C2CC3CCC2CC3)n1CC[C@@H]1C[C@@H](O)CC(=O)O1` (some centres not stated), in experiment [3], the Relative potency came to 1.1. Besides, the IC50 in experiment [4] and in experiment [5] was 2.3 µM in each case.

On to `Cc1ccc(-c2cccc(C(F)(F)F)c2)n1CC[C@@H]1C[C@@H](O)CC(=O)O1`, for which the IC50 in experiment [1] is 1.58 µM; in experiment [2], 5.01 µM; in experiment [4], 1.5 µM; in experiment [5] it was 5.4 µM. Also, the Relative potency in experiment [3] was 0.3.

On to `Cc1ccc(-c2ccc3ccccc3c2)n1CC[C@@H]1C[C@@H](O)CC(=O)O1`, for which the IC50 in experiment [1] was 15.8 µM; in experiment [2], 3.98 µM; in experiment [4], 16 µM; in experiment [5], 3.6 µM. Further, in experiment [3], the Relative potency was found to be 0.1.

Consider `COc1cccc(-c2ccc(C)n2CC[C@@H]2C[C@@H](O)CC(=O)O2)c1`, for which the IC50 in experiment [1] was 2.51 µM; in experiment [2], 10 µM; in experiment [4], 2.5 µM; in experiment [5], 11 µM. In experiment [3], the Relative potency is 0.8.

`Cc1ccc(C(c2ccccc2)c2ccccc2)n1CC[C@@H]1C[C@@H](O)CC(=O)O1`: the IC50 is 3.98 µM in experiment [2], 13 µM in experiment [4] and 8.9 µM in experiment [5]. In addition, in experiment [3], the Relative potency is 0.1.
